Assay results as given in ChEMBL document CHEMBL3997801, “Design, Palladium-Catalyzed Synthesis, and Biological Investigation of 2-Substituted 3-Aroylquinolin-4(1H)-ones as Inhibitors of the Hedgehog Signaling Pathway” (J Med Chem, 2017).
The source made the active and inactive calls. No cut-off for these calls is given here.

Tests used:
[1] = biological target: Protein smoothened (Mus musculus) (UniProt P56726); assay: Antagonist activity at Smo in Ptch1+/- mouse medulloblastoma cells assessed as inhibition of Hh signaling pathway by measuring suppression of Gli1 mRNA expression at 10 uM after 24 hrs by qRT-PCR method
Sequence of Protein smoothened (Mus musculus) (P56726 whole entry): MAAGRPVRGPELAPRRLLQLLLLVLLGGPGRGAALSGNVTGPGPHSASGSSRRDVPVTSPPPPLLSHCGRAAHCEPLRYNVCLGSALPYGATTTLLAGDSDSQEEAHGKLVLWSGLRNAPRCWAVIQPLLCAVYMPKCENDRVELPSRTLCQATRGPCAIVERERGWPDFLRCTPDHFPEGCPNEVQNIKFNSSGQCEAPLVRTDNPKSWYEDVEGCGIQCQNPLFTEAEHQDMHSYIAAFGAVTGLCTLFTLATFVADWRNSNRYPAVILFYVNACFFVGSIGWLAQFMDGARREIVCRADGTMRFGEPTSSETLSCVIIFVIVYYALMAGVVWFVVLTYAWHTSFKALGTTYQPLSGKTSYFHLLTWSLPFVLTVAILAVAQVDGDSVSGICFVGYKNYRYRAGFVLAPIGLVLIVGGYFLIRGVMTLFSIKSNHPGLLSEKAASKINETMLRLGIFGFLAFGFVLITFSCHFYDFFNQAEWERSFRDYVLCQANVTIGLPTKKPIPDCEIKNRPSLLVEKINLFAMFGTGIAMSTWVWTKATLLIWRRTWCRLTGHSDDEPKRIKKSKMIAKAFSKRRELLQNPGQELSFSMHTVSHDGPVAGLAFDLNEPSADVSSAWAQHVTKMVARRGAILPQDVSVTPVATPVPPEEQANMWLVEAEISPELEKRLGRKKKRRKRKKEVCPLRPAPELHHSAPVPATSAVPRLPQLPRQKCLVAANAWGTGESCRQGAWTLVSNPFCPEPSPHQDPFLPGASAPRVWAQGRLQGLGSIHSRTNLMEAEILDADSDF
Outline: (§1)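 Freshly isolated Ptch1± mouse MB cells in short-term culture, treated 24 h with compound (10 μM) or DMSO. mRNA measured by qRT-PCR against a calibrator (arbitrary units) and normalized to β2-microglobulin and HPRT. Mean ± SD of three independent experiments.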

[2] = biological target: Protein smoothened (Mus musculus) (UniProt P56726); assay: Antagonist activity at Smo in […]-stimulated mouse granule cell progenitors assessed as inhibition of Hh signaling pathway-dependent cell proliferation by measuring suppression of CycD2 mRNA expression at 5 uM after 24 hrs by qRT-PCR method
[3] = biological target: Protein smoothened (Mus musculus) (UniProt P56726); assay: Antagonist activity at Smo in Ptch1-/- mouse MEF assessed as inhibition of Hh signaling pathway by measuring suppression of HIP1 mRNA expression at 5 uM after 48 hrs by qRT-PCR method
[4] = biological target: Protein smoothened (Mus musculus) (UniProt P56726); assay: Antagonist activity at Smo in mouse ASZ001 cells assessed as inhibition of Hh signaling pathway by measuring suppression of CycD2 mRNA expression at 10 uM after 48 hrs by qRT-PCR method; type: cell-based
Outline: (§2)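 ASZ001 BCC cells (154CF medium, 2% chelated FBS, 0.05 mM CaCl2), treated 48 h with compound or DMSO. Transcripts quantified by qRT-PCR relative to a calibrator, normalized to β2-microglobulin and HPRT.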

[5] = biological target: Protein smoothened (Mus musculus) (UniProt P56726); assay: Antagonist activity at Smo in Ptch1+/- mouse medulloblastoma cells assessed as inhibition of Hh signaling pathway by measuring suppression of Gli2 mRNA expression at 10 uM after 24 hrs by qRT-PCR method; outline: as §1
[6] = biological target: Protein smoothened (Mus musculus) (UniProt P56726); assay: Antagonist activity at Smo in […]-stimulated mouse granule cell progenitors assessed as inhibition of Hh signaling pathway-dependent cell proliferation by measuring suppression of CycD1 protein expression at 5 uM after 24 hrs by Western blot method
[7] = biological target: Protein smoothened (Mus musculus) (UniProt P56726); assay: Antagonist activity at Smo in […]-stimulated mouse granule cell progenitors assessed as inhibition of Hh signaling pathway-dependent cell proliferation by measuring suppression of Gli2 mRNA expression at 5 uM after 24 hrs by qRT-PCR method
[8] = biological target: Protein smoothened (Mus musculus) (UniProt P56726); assay: Antagonist activity at Smo in mouse ASZ001 cells assessed as inhibition of Hh signaling pathway by measuring suppression of Gli2 mRNA expression at 10 uM after 48 hrs by qRT-PCR method; type: cell-based; outline: as §2
Protein smoothened = Protein smoothened (Mus musculus, UniProt P56726); assay: Inhibition of Bodipy-cyclopamine binding to mouse FLAG-tagged Smo expressed in HEK293 cells after 3 hrs by Hoechst staining based fluorescence assay; type: cell-based
Sequence of Protein smoothened (P56726 whole entry): as above
Outline: (§3)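 Cells transiently transfected with mouse Flag-tagged Smo WT or D477G were washed in PBS/0.5% FBS, fixed 10 min in 4% paraformaldehyde and permeabilized with 0.2% Triton X-100. They were then incubated 3 h at 37 °C with Bodipy-cyclopamine 5 nM plus compound, with Hoechst nuclear stain. Green signal was scored in 3–4 fields per coverslip (20×) as % of binding with BC alone.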

[9] = biological target: Protein smoothened (Mus musculus) (UniProt P56726); assay: Antagonist activity at Smo in Ptch1-/- mouse MEF assessed as inhibition of Hh signaling pathway by measuring suppression of Igf2 mRNA expression at 5 uM after 48 hrs by qRT-PCR method
[10] = biological target: Protein smoothened (Mus musculus) (UniProt P56726); assay: Antagonist activity at Smo in mouse ASZ001 cells assessed as inhibition of Hh signaling pathway by measuring suppression of Ptch1 mRNA expression at 10 uM after 48 hrs by qRT-PCR method; type: cell-based; outline: as §2
[11] = biological target: Protein smoothened (Mus musculus) (UniProt P56726); assay: Antagonist activity at Smo in Ptch1+/- mouse medulloblastoma cells assessed as inhibition of Hh signaling pathway by measuring suppression of CycD2 mRNA expression at 10 uM after 24 hrs by qRT-PCR method; outline: as §1
[12] = biological target: Protein smoothened (Mus musculus) (UniProt P56726); assay: Antagonist activity at Smo in Ptch1-/- mouse MEF assessed as inhibition of Hh signaling pathway by measuring suppression of Gli2 mRNA expression at 5 uM after 48 hrs by qRT-PCR method
[13] = biological target: Protein smoothened (Mus musculus) (UniProt P56726); assay: Antagonist activity at Smo in […]-stimulated mouse granule cell progenitors assessed as inhibition of Hh signaling pathway-dependent cell proliferation by measuring suppression of Ptch1 mRNA expression at 5 uM after 24 hrs by qRT-PCR method
[14] = biological target: Protein smoothened (Mus musculus) (UniProt P56726); assay: Antagonist activity at Smo in mouse ASZ001 cells assessed as inhibition of Hh pathway dependent cell growth up to 72 hrs by trypan blue assay; type: cell-based
Outline: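 ASZ001 BCC cells grown in 154CF medium with 2% Chelex-chelated FBS and 0.05 mM CaCl2, treated with compound or DMSO control; viable cells counted by trypan blue after 24, 48 and 72 h.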

[15] = biological target: Protein smoothened (Mus musculus) (UniProt P56726); assay: Antagonist activity at Smo in Ptch1-/- mouse MEF assessed as inhibition of Hh signaling pathway by measuring suppression of Ptch1 mRNA expression at 5 uM after 48 hrs by qRT-PCR method
[16] = biological target: Protein smoothened (Mus musculus) (UniProt P56726); assay: Antagonist activity at Smo in […]-stimulated mouse granule cell progenitors assessed as inhibition of Hh signaling pathway-dependent cell proliferation by measuring suppression of N-Myc mRNA expression at 5 uM after 24 hrs by qRT-PCR method
[17] = biological target: Protein smoothened (Mus musculus) (UniProt P56726); assay: Antagonist activity at Smo in Ptch1-/- mouse MEF assessed as inhibition of Hh signaling pathway by measuring suppression of CycD1 mRNA expression at 5 uM after 48 hrs by qRT-PCR method
[18] = biological target: Protein smoothened (Mus musculus) (UniProt P56726); assay: Antagonist activity at Smo in […]-stimulated mouse granule cell progenitors assessed as inhibition of Hh signaling pathway-dependent cell proliferation by measuring suppression of CycD1 mRNA expression at 5 uM after 24 hrs by qRT-PCR method
Mus musculus = species on record: Mus musculus; assay: (§4) Inhibition of Bodipy-cyclopamine binding to mouse FLAG-tagged Smo D477G mutant expressed in HEK293 cells after 3 hrs by Hoechst staining based fluorescence assay; type: cell-based; outline: as §3
[19] = as §4; type: cell-based; outline: as §3
[20] = biological target: Protein smoothened (Mus musculus) (UniProt P56726); assay: Antagonist activity at Smo in […]-stimulated mouse granule cell progenitors assessed as inhibition of Hh signaling pathway-dependent cell proliferation by measuring suppression of NMyc protein expression at 5 uM after 24 hrs by Western blot method
[21] = biological target: Protein smoothened (Mus musculus) (UniProt P56726); assay: Antagonist activity at Smo in […]-stimulated mouse granule cell progenitors assessed as inhibition of Hh signaling pathway-dependent cell proliferation by measuring suppression of Gli1 protein expression at 5 uM after 24 hrs by Western blot method
[22] = biological target: Protein smoothened (Mus musculus) (UniProt P56726); assay: Antagonist activity at Smo in Ptch1-/- mouse MEF assessed as inhibition of Hh signaling pathway by measuring suppression of CycD2 mRNA expression at 5 uM after 48 hrs by qRT-PCR method
[23] = biological target: Protein smoothened (Mus musculus) (UniProt P56726); assay: Antagonist activity at Smo in mouse ASZ001 cells assessed as inhibition of Hh signaling pathway by measuring suppression of Gli1 mRNA expression at 10 uM after 48 hrs by qRT-PCR method; type: cell-based; outline: as §2
[24] = biological target: Protein smoothened (Mus musculus) (UniProt P56726); assay: Antagonist activity at Smo in Ptch1+/- mouse medulloblastoma cells assessed as inhibition of Hh signaling pathway by measuring suppression of Ptch1 mRNA expression at 10 uM after 24 hrs by qRT-PCR method; outline: as §1
[25] = biological target: Protein smoothened (Mus musculus) (UniProt P56726); assay: Antagonist activity at Smo in mouse ASZ001 cells assessed as inhibition of Hh signaling pathway by measuring suppression of CycD1 mRNA expression at 10 uM after 48 hrs by qRT-PCR method; type: cell-based; outline: as §2
[26] = biological target: Protein smoothened (Mus musculus) (UniProt P56726); assay: Antagonist activity at Smo in […]-stimulated mouse granule cell progenitors assessed as inhibition of Hh signaling pathway-dependent cell proliferation by measuring suppression of Gli1 mRNA expression at 5 uM after 24 hrs by qRT-PCR method
[27] = biological target: Protein smoothened (Mus musculus) (UniProt P56726); assay: Antagonist activity at Smo in Ptch1+/- mouse medulloblastoma cells assessed as inhibition of Hh pathway dependent cell growth up to 72 hrs by trypan blue assay
Outline: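 Primary MB cells freshly isolated from Ptch1± mouse tumours, used in short-term culture to keep Hh sensitivity; compound 10 μM or DMSO control; viable cells counted by trypan blue after 24, 48 and 72 h. Mean ± SD of three independent experiments.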

[28] = biological target: Protein smoothened (Mus musculus) (UniProt P56726); assay: Antagonist activity at Smo in Ptch1-/- mouse MEF assessed as inhibition of Hh signaling pathway by measuring suppression of Gli1 mRNA expression at 5 uM after 48 hrs by qRT-PCR method
[29] = biological target: Protein smoothened (Mus musculus) (UniProt P56726); assay: Antagonist activity at Smo in Ptch1+/- mouse medulloblastoma cells assessed as inhibition of Hh signaling pathway by measuring suppression of CycD1 mRNA expression at 10 uM after 24 hrs by qRT-PCR method; outline: as §1
[30] = biological target: Protein smoothened (Mus musculus) (UniProt P56726); assay: Antagonist activity at Smo in mouse ASZ001 cells assessed as inhibition of Hh signaling pathway by measuring suppression of BMP2 mRNA expression at 10 uM after 48 hrs by qRT-PCR method; type: cell-based; outline: as §2

COc1cccc(C(=O)c2c(-c3ccccc3)[nH]c3ccccc3c2=O)c1
inhibition [1]: Active
inhibition [2]: Active
inhibition [3]: Active
inhibition [4]: Active
inhibition [5]: Active
inhibition [6]: Active
inhibition [7]: Active
inhibition [8]: Active
IC50 (Protein smoothened): 13.8 µM
inhibition [9]: Active
inhibition [10]: Active
inhibition [11]: Active
inhibition [12]: Active
inhibition [13]: Active
growth inhibition (GI) [14]: Dose-dependent effect
inhibition [15]: Active
inhibition [16]: Active
inhibition [17]: Active
inhibition [18]: Active
inhibition (Mus musculus): Dose-dependent effect
IC50 [19]: 12.4 µM
inhibition [20]: Active
inhibition [21]: Active
inhibition [22]: Active
inhibition [23]: Active
inhibition [24]: Active
inhibition [25]: Active
inhibition [26]: Active
growth inhibition (GI) [27]: Dose-dependent effect
inhibition [28]: Active
inhibition [29]: Active
inhibition [30]: Active

O=C(c1ccccc1)c1c(-c2ccccc2)[nH]c2ccc(Br)cc2c1=O
inhibition [1]: Active
inhibition [2]: Active
inhibition [3]: Active
inhibition [4]: Active
inhibition [5]: Active
inhibition [6]: Active
inhibition [7]: Active
inhibition [8]: Active
IC50 (Protein smoothened): 24 µM
inhibition [9]: Active
inhibition [10]: Active
inhibition [11]: Active
inhibition [12]: Active
inhibition [13]: Active
growth inhibition (GI) [14]: Dose-dependent effect
inhibition [15]: Active
inhibition [16]: Active
inhibition [17]: Active
inhibition [18]: Active
inhibition (Mus musculus): Dose-dependent effect
IC50 [19]: 29.4 µM
inhibition [20]: Active
inhibition [21]: Active
inhibition [22]: Active
inhibition [23]: Active
inhibition [24]: Active
inhibition [25]: Active
inhibition [26]: Active
growth inhibition (GI) [27]: Dose-dependent effect
inhibition [28]: Active
inhibition [29]: Active
inhibition [30]: Active
